This note sets out measurements from ChEMBL document CHEMBL2406992, “Validation of inhibitors of an ABC transporter required to transport lipopolysaccharide to the cell surface in Escherichia coli” (2013).

The subject of assay [1] is Escherichia coli. Kind of assay: Antibacterial activity against Escherichia coli MC4100 assessed as growth inhibition after 24 hrs by microdilution method. The conditions noted are these: MC4100, 24 h. Format: functional.
Assay [2] has as its system Escherichia coli. The experiment in a line: Antibacterial activity against Escherichia coli NR698 assessed as growth inhibition after 24 hrs by microdilution method. To be noted: NR698, 24 h. In kind it is functional. Background: In broth dilution the organism is exposed to a series of concentrations in liquid medium.
Assay [3] relates to Escherichia coli. The experiment in a line: Inhibition of Escherichia coli MC4100 His6-tagged LptB overexpressed in Escherichia coli BL21 (deltaDE3) assessed as inorganic phosphate release at 100 uM after 5 mins by molybdate method. In a few lines: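 Single-point assay. Purified His-LptB (7 μM) in 50 mM Tris-HCl pH 8.0, 500 mM NaCl, 10% glycerol was preincubated 5 min at 25 °C with 100 μM inhibitor (2% DMSO final). Started with 1 mM ATP at 25 °C and quenched in the linear range with 12% SDS. Released phosphate was read by molybdate absorbance, relative to a DMSO control.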

Assay [4] has as its system Escherichia coli. The experiment in a line: Inhibition of Escherichia coli MC4100 LptBFGC overexpressed in Escherichia coli BL21 (deltaDE3) assessed as inorganic phosphate release at 100 uM after 5 mins by molybdate method. In a few lines: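 Detergent-purified LptBFGC, 0.2 μM in 50 mM Tris-HCl pH 8.0, 500 mM NaCl, 10% glycerol, 0.05% DDM. Preincubated 5 min at 25 °C with 100 μM inhibitor (2% DMSO final). Reaction started with 0.5 mM ATP at 25 °C and stopped in the linear range with 12% SDS. Phosphate was measured by modified molybdate method, relative to uninhibited DMSO control.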

Assay [5] has as its system Escherichia coli. Kind of assay: Inhibition of Escherichia coli MC4100 LptBFGC overexpressed in Escherichia coli BL21 (deltaDE3) assessed as inorganic phosphate release after 5 mins by molybdate method. In a few lines: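 LptBFGC was expressed from an LptCAB-His6 plasmid in BL21(λDE3) (50 μM IPTG, 2 h, 37 °C) and purified in DDM. Assayed at 0.2 μM in 50 mM Tris-HCl pH 8.0, 500 mM NaCl, 10% glycerol, 0.05% DDM. Varying inhibitor (2% DMSO) was preincubated 5 min at 25 °C, then ATP was added. Quenched in the linear range with SDS. Molybdate phosphate read-out, normalized to DMSO.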

Assay [6] has as its system Escherichia coli. The experiment in a line: Selectivity ratio of IC50 for Escherichia coli MC4100 LptBFGC to IC50 for Escherichia coli MC4100 His6-tagged LptB.
The test system of assay [7] is Escherichia coli. Kind of assay: Inhibition of Escherichia coli MC4100 His6-tagged LptB overexpressed in Escherichia coli BL21 (deltaDE3) assessed as inorganic phosphate release after 5 mins by molybdate method. In a few lines:
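His-tagged LptB, Ni-NTA and size-exclusion purified, at 7 μM in 50 mM Tris-HCl pH 8.0, 500 mM NaCl, 10% glycerol. Varied inhibitor concentrations (DMSO, 2% final) were preincubated 5 min at 25 °C, then ATP was added at 25 °C. Stopped within the linear range with an equal volume of 12% SDS. Phosphate was read by modified molybdate absorbance and normalized to the DMSO control.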

Converted amounts (≈) assume the structure as drawn. The source made the active and inactive calls. The calls are words filed in the database; no cut-off is given here.

The term MIC denotes the lowest concentration that inhibits growth of the organism. Turning to `O=C1NC(=O)c2c1c(-c1ccccc1Cl)cc1[nH]c3ccc(O)cc3c21`, the MIC in the assay with Escherichia coli [1] is above 100 µM; in the assay with Escherichia coli [2], 25 µM (≈ 9.07 µg/mL).

On to `O=C1NC(=O)c2c1c(-c1ccccc1Cl)cc1c2c2cc(O)c(OCCCN3CCCC3)cc2n1CCO`, for which the values for the MIC with Escherichia coli [1] and with Escherichia coli [2] were above 100 µM and 100 µM (≈ 53.4 µg/mL), respectively. Also, the inhibition result in the assay with Escherichia coli [3] and with Escherichia coli [4] was “Active” each time.

Consider `O=C1NC(=O)c2c1c(-c1ccccc1Br)cc1[nH]c3ccc(O)cc3c21`, for which the minimal inhibitory concentration (MIC) was above 100 µM with Escherichia coli [1] and 12.5 µM (≈ 5.09 µg/mL) in the assay on Escherichia coli [2]. The inhibition result in the assay on Escherichia coli [3] and in the assay on Escherichia coli [4] was “Active” each time.

`Cn1c2cc(S(=O)(=O)CCCN3CCCC3)c(O)cc2c2c3c(c(-c4ccccc4Cl)cc21)C(=O)NC3=O`: the MIC is above 100 µM in the assay with Escherichia coli [1] and 50 µM (≈ 27.6 µg/mL) with Escherichia coli [2]. Moreover, the inhibition result in the assay on Escherichia coli [3] and in the assay with Escherichia coli [4] was “Active” in each case.

As for `CSc1ccccc1-c1cc2[nH]c3ccc(O)cc3c2c2c1C(=O)NC2=O`, the MIC in the assay with Escherichia coli [1] was above 100 µM; in the assay with Escherichia coli [2], 25 µM (≈ 9.36 µg/mL). In addition, the inhibition result in the assay with Escherichia coli [3] and in the assay with Escherichia coli [4] was “Active” each time.

For the compound `O=C1NC(=O)c2c1c(-c1c(Cl)cccc1Cl)cc1[nH]c3ccc(O)cc3c21`, the MIC is above 100 µM in the assay with Escherichia coli [1] and 12.5 µM (≈ 4.97 µg/mL) in the assay on Escherichia coli [2]. Moreover, the inhibition entry in the assay on Escherichia coli [5] and with Escherichia coli [7] was “Dose-dependent effect” each time. In the assay with Escherichia coli [6], the Ratio IC50 worked out at 6.

Regarding `Cn1c2cc(OCCCN3CCCC3)c(O)cc2c2c3c(c(-c4ccccc4Cl)cc21)C(=O)NC3=O`, the values for the MIC in the assay with Escherichia coli [1] and with Escherichia coli [2] were above 100 µM and 100 µM (≈ 50.4 µg/mL), respectively. For the same compound, the inhibition entry with Escherichia coli [3] and in the assay on Escherichia coli [4] was “Active” each time.

For the compound `CN(C)CCCOc1cc2c(cc1O)c1c3c(c(-c4ccccc4Cl)cc1n2C)C(=O)NC3=O`, the minimal inhibitory concentration (MIC) is above 100 µM in the assay with Escherichia coli [1] and 25 µM (≈ 11.9 µg/mL) with Escherichia coli [2]. Also, the inhibition result in the assay on Escherichia coli [3] and in the assay with Escherichia coli [4] was “Active” in each case.
